HSF1 activator: increases HSF-1 driven luciferase reporter signal. hit rate 1.7% among 300,000. NIH3T3-HGL HSF-1 luciferase reporter, MG132, 8 h; 100% = twice DMSO control signal. activation, % at 9 µM. AID 504408;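 active = mean replicate activation of at least 50% with a set share of replicates each reaching 50%; inconclusive = only one of those two conditions met; inactive = mean below 50% and too few replicates reaching it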
Lmaj promast: reduces viability of Leishmania major promastigotes; resazurin fluorescence viability; inhibition, % at 10 µM; hit rate 9% among 200,000; AID 1063; in the data active = inhibition above about 50%;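 also: promastigotes grown with compound for 44 hours at 28 °C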
HSF1 inhib: HSF1 inhibition. hit rate 0.77% among 300,000. activity change, negative = inhibition, % at 7.5 µM (by protocol). AID 2098. NIH3T3-HGL HSE-luciferase, MG132-induced, luminescence 8 h; stronger effect = lower value;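 active = more than half of replicate wells show activity change below -50%, luminescence cut by over half; inconclusive = some wells, but at most half, below -50%; inactive = no replicate well below -50%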;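 also: luciferase reports HSF-1 transcriptional activity via heat shock element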
Hsp70 activator: Hsp70 transcriptional activation, primary screen; HeLa Hsp70 promoter luciferase reporter, luminescence; scaled: vehicle 0, proteasome-inhibitor control 100%; AID 1203; activation, % at 10 µM; hit rate 0.04% among 200,000;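 active = activation above the mean across all tested compounds plus 3 SD, cutoff set per campaign, cut at about 5.5% in these data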
T cruzi inh: T. cruzi replication inhibition; T. cruzi beta-gal in NIH3T3, luminescence, 90 h; inhibition, % (concentration not given with the values); hit rate 1.4% among 300,000; AID 1885;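 active = mean inhibition across valid replicates above about 55%, limit read from the data; inconclusive = mean below that limit but half or more replicates reach it; inactive = mean below it, under half of replicates reach it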;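 also: signal also drops with host cell toxicity which is not excluded here; higher percent means less beta-gal luminescence so fewer parasites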
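Incubation – ≥90 h infection period, 3 h prior cell attachment · System – NIH/3T3 fibroblasts plus reporter T. cruzi · Doses – compound pinned at 50 nL/well, DMSO · Read-out basis – percent inhibition of parasite-derived β-gal signal · Signal – luminescent β-galactosidase signal after 60 min lysis · Also added – 5000 T. cruzi trypomastigotes/well · Medium – Low-serum DMEM with 2% FBS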
Numbers stand for hits. Shown is part of a subset that was picked to be rich in hits.

What do the screens show for `Cc1cc(OCCCCCNCCO)cc(C)c1Cl`?
HSF1 activator: inactive; Lmaj promast: 98.1; HSF1 inhib: inactive; Hsp70 activator: inactive; T cruzi inh: inactive

How did CCn1c2ccccc2c2cc(CNCCCN3CCOCC3)ccc21 do in these assays?
HSF1 activator: inactive; HSF1 inhib: inactive; T cruzi inh: 60.7

How did O=C(Nc1cc(C(F)(F)F)ccc1F)C1CCCCC1 do in these assays?
HSF1 activator: inactive; Lmaj promast: inactive; HSF1 inhib: inactive; Hsp70 activator: inactive; T cruzi inh: inactive

What do the screens show for `C/C(=N/NC(=O)c1ccoc1C)c1cccc(NC(=O)C2CC2)c1`?
HSF1 activator: inactive; Lmaj promast: inactive; HSF1 inhib: inactive; Hsp70 activator: inactive; T cruzi inh: inactive

What do the screens show for `CC(=O)c1ccc(OCC(=O)NCc2ccc(F)cc2)cc1`?
HSF1 activator: inactive; Lmaj promast: inactive; HSF1 inhib: inactive; Hsp70 activator: inactive; T cruzi inh: inactive

Results for O=C(N/N=C/c1ccc2c(c1)OCO2)c1sc2cc(Cl)ccc2c1Cl ?
HSF1 activator: inactive; Lmaj promast: inactive; HSF1 inhib: inactive; Hsp70 activator: inactive; T cruzi inh: inactive

What do the screens show for `CC(C)c1ccc(/C=N/NC(=O)c2cccc(Cl)c2)cc1`?
HSF1 activator: 55; Lmaj promast: inactive; HSF1 inhib: inactive; Hsp70 activator: inactive; T cruzi inh: inactive

Results for O=C(CCC(=O)c1ccc(Br)cc1)Nc1cccnc1 ?
HSF1 activator: inactive; Lmaj promast: inactive; HSF1 inhib: -85.0; Hsp70 activator: inactive; T cruzi inh: inactive

What do the screens show for `COc1ccc(CCNC(=O)c2cc(-c3cc(C)ccc3O)n[nH]2)cc1OC`?
HSF1 activator: inactive; Lmaj promast: 89; HSF1 inhib: inactive; Hsp70 activator: inactive; T cruzi inh: inactive

What do the screens show for `CC1CCCC(C)N1S(=O)(=O)c1ccc(S(=O)(=O)NCCc2ccncc2)cc1` (configuration not stated)?
HSF1 activator: inactive; Lmaj promast: inactive; HSF1 inhib: inactive; Hsp70 activator: inactive; T cruzi inh: 56.7

What do the screens show for `O=C(c1cc2ncccn2n1)N1CCc2c([nH]c3ccccc23)C1c1ccccc1F` (configuration not stated)?
HSF1 activator: inactive; Lmaj promast: 56.4; HSF1 inhib: inactive; Hsp70 activator: inactive; T cruzi inh: inactive

How did Cc1ccc(NC(=O)C2CCC2)cc1S(=O)(=O)N1CCCCCC1 do in these assays?
HSF1 activator: inactive; HSF1 inhib: inactive; T cruzi inh: inactive

What do the screens show for `O=C1CCCc2nc(N3CCN(C(=O)c4ccco4)CC3)ncc21`?
HSF1 activator: inactive; HSF1 inhib: inactive; T cruzi inh: inactive

Results for CCN1C(=O)C(=Cc2cccc(OC)c2Oc2ccc([N+](=O)[O-])cc2[N+](=O)[O-])SC1=S ?
HSF1 activator: inactive; HSF1 inhib: inactive; T cruzi inh: inactive

What do the screens show for `O=C(C1CCCO1)N1CCN(C(c2ccccc2)c2ccccc2)CC1` (configuration not stated)?
HSF1 activator: inactive; Lmaj promast: 96; HSF1 inhib: inactive; Hsp70 activator: inactive; T cruzi inh: inactive

How did CCCN(CCC)C(=S)NC1CC2C=CC1C2 (configuration not stated) do in these assays?
HSF1 activator: 51.9; HSF1 inhib: inactive; T cruzi inh: inactive

What do the screens show for `C#CC[N+](C)(C)CCCCCCCCCCCC`?
HSF1 activator: inactive; Lmaj promast: 100; HSF1 inhib: inactive; Hsp70 activator: inactive; T cruzi inh: inactive

How did CCCC(C(=O)NC1CCCC1)N(Cc1ccc2c(c1)OCO2)C(=O)c1snc(C(N)=O)c1N (configuration not stated) do in these assays?
HSF1 activator: inactive; Lmaj promast: 54; HSF1 inhib: inactive; Hsp70 activator: inactive; T cruzi inh: inactive

What do the screens show for `CCOC(=O)N1CCN(C(=O)c2ccc(CS(=O)(=O)c3c(Cl)cccc3Cl)o2)CC1`?
HSF1 activator: inactive; Lmaj promast: inactive; HSF1 inhib: -77.4; Hsp70 activator: inactive; T cruzi inh: inactive

How did S=C(Nc1cc(Cl)cc(Cl)c1)NC1CCN(Cc2ccccc2)CC1 do in these assays?
HSF1 activator: inactive; HSF1 inhib: inactive; T cruzi inh: inactive

Results for Cc1ccc(C(=O)NCCNS(C)(=O)=O)cc1 ?
HSF1 activator: inactive; Lmaj promast: inactive; HSF1 inhib: inactive; Hsp70 activator: inactive; T cruzi inh: inactive

How did CCc1ccccc1NS(=O)(=O)c1cc2c3c(c1)CCN3C(=O)CC2 do in these assays?
HSF1 activator: 62; HSF1 inhib: inactive; T cruzi inh: inactive

How did CCOc1ccc(-c2cc(C(=O)N/N=C(\C)c3cccnc3)c3ccccc3n2)c(OCC)c1 do in these assays?
HSF1 activator: inactive; HSF1 inhib: inactive; T cruzi inh: inactive

What do the screens show for `O=C(CCCN1C(=O)c2ccccc2C1=O)Nc1ccc2c(c1)OCCO2`?
HSF1 activator: inactive; Lmaj promast: inactive; HSF1 inhib: inactive; Hsp70 activator: inactive; T cruzi inh: inactive

Results for NS(=O)(=O)c1ccc(NC(=O)c2cc(Cl)sc2Cl)cc1 ?
HSF1 activator: inactive; HSF1 inhib: inactive; T cruzi inh: inactive

Results for CN(c1ccc(OCC(=O)NCc2cccnc2)cc1)S(=O)(=O)c1ccc(Cl)cc1 ?
HSF1 activator: inactive; Lmaj promast: inactive; HSF1 inhib: inactive; Hsp70 activator: inactive; T cruzi inh: inactive

How did O=S(=O)(/N=C(/Nc1cccc2ccccc12)c1ccccc1)c1ccc(Br)cc1 do in these assays?
HSF1 activator: inactive; HSF1 inhib: inactive; T cruzi inh: inactive

Results for CCOC(=O)Cc1csc(NC(=O)/C=C/c2ccc(OC)cc2)n1 ?
HSF1 activator: inactive; Lmaj promast: inactive; HSF1 inhib: inactive; Hsp70 activator: inactive; T cruzi inh: inactive

Results for COc1ccc(C(=O)NCCN2CCOCC2)cc1[N+](=O)[O-] ?
HSF1 activator: inactive; HSF1 inhib: inactive; T cruzi inh: inactive

What do the screens show for `Cn1cccc1C(=O)C(=O)Nc1ccc(Cl)cc1`?
HSF1 activator: inactive; Lmaj promast: inactive; HSF1 inhib: inactive; Hsp70 activator: inactive; T cruzi inh: inactive

How did N#C/C(=C\c1cn(Cc2cccc(F)c2)c2ccccc12)C(=O)NCc1ccco1 do in these assays?
HSF1 activator: 68; Lmaj promast: inactive; HSF1 inhib: inactive; Hsp70 activator: inactive; T cruzi inh: inactive

Results for COC(=O)CSc1nc(N)c2c3c(sc2n1)CCCC3 ?
HSF1 activator: inactive; Lmaj promast: 71; HSF1 inhib: inactive; Hsp70 activator: inactive; T cruzi inh: inactive

What do the screens show for `CCN(CC)S(=O)(=O)c1ccc(N2CCOCC2)c(NC(=O)C2CCCC2)c1`?
HSF1 activator: inactive; Lmaj promast: 53.2; HSF1 inhib: inactive; Hsp70 activator: inactive; T cruzi inh: inactive

How did CC(C)OC(=O)CSc1nnc(-c2ccc(Cl)cc2Cl)o1 do in these assays?
HSF1 activator: 75; Lmaj promast: inactive; HSF1 inhib: inactive; Hsp70 activator: inactive; T cruzi inh: inactive

Results for Cn1c(=O)c2c(nc(N/N=C/c3ccc(OC(=O)c4ccco4)cc3)n2Cc2ccccc2Cl)n(C)c1=O ?
HSF1 activator: inactive; Lmaj promast: 55; HSF1 inhib: inactive; Hsp70 activator: inactive; T cruzi inh: inactive

Compound activity: PubChem BioAssay, several laboratories
